Measured values from different studies.
Protocols differ between the studies behind these lines.
Organism: Trypanosoma brucei
Effect on: parasite growth

Nc1nc(N)nc(Nc2ccc([As]3SCC(CO)S3)cc2)n1 (centres unmarked) — IC50 (RHODESIENSE STIB900): 0.007 µM
CNC1CC(c2ccc(Cl)c(Cl)c2)c2ccccc21 (centres unmarked) — EC50 (blood stage): 1.97 µM
O=C(O)c1ccccc1-c1ccccc1C(=O)Nc1ccc2c(c1)oc(=O)c1ccccc12 — EC50 (resazurin; 72 h): > 50 µM
c1ccc(CCCN2CCN(CCOC(c3ccccc3)c3ccccc3)CC2)cc1 — EC50 (blood stage): 9.3 µM
COC(=O)C1CCN(C(=O)c2ccc(NCc3cnc4nc(N)nc(N)c4n3)cc2)CC1 — inhibition (resazurin; 10 µM; 72 h): 16%
Cc1nn(C)c(C)c1NS(=O)(=O)c1c(Cl)cc(-c2ccnc(N3CCNCC3)c2)cc1Cl — EC50 (RHODESIENSE): 0.0006 µM
COC(=O)C1CCN(C(=O)c2ccc(N(C)Cc3cnc4nc(N)nc(N)c4n3)cc2)CC1 — inhibition (resazurin; 10 µM; 72 h): 26%
O=C(O)c1ccccc1-c1ccccc1C(=O)Nc1cc2c3ccccc3ccc2c2ccccc12 — EC50 (resazurin; 72 h): 24.4 µM
